{"source": "ChEMBL document CHEMBL1275252", "about": "“First survey of metallo-beta-lactamases in clinical isolates of Pseudomonas aeruginosa in a German university hospital” (2010)", "assay_type_in_all_cases": "functional", "key": {"[1]": {"system": "Pseudomonas aeruginosa", "test": "Antimicrobial activity against metallo-beta-lactamase-negative Pseudomonas aeruginosa isolate PA342", "in_short": "(§1)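 MBL-negative clinical P. aeruginosa isolates with reduced imipenem susceptibility, collected at the study hospital, some from cystic fibrosis patients. Species identity was confirmed by automated Gram-negative identification card. MIC was read in μg/ml.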"}, "[2]": {"system": "Pseudomonas aeruginosa", "test": "Antimicrobial activity against metallo-beta-lactamase-negative Pseudomonas aeruginosa isolate PA370", "in_short": "as §1"}, "[3]": {"system": "Pseudomonas aeruginosa", "test": "Antimicrobial activity against Pseudomonas aeruginosa PA399 expressing VIM-2 beta-lactamase", "in_short": "(§2)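 Well-characterized MBL-producing control strains from earlier studies: nine P. aeruginosa and one A. baumannii. MIC was read in μg/ml and used to set screening breakpoints for MBL producers.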"}, "[4]": {"system": "Pseudomonas aeruginosa", "test": "Antimicrobial activity against metallo-beta-lactamase-negative Pseudomonas aeruginosa isolate PA341", "in_short": "as §1"}, "[5]": {"system": "Pseudomonas aeruginosa", "test": "Antimicrobial activity against metallo-beta-lactamase-negative Pseudomonas aeruginosa isolate PA339", "in_short": "as §1"}, "[6]": {"system": "Pseudomonas aeruginosa", "test": "Antimicrobial activity against metallo-beta-lactamase-negative Pseudomonas aeruginosa isolate PA362", "in_short": "as §1"}, "[7]": {"system": "Pseudomonas aeruginosa", "test": "Antimicrobial activity against Pseudomonas aeruginosa isolate PA481 expressing VIM-2 beta-lactamase"}, "[8]": {"system": "Pseudomonas aeruginosa", "test": "Antimicrobial activity against metallo-beta-lactamase-negative Pseudomonas aeruginosa isolate PA376"}, "[9]": {"system": "Pseudomonas aeruginosa", "test": "Antimicrobial activity against metallo-beta-lactamase-negative Pseudomonas aeruginosa isolate PA368", "in_short": "as §1"}, "[10]": {"system": "Pseudomonas aeruginosa", "test": "Antimicrobial activity against Pseudomonas aeruginosa PA373 expressing VIM-2 beta-lactamase", "in_short": "as §2"}, "[11]": {"system": "Pseudomonas aeruginosa", "test": "Antimicrobial activity against metallo-beta-lactamase-negative Pseudomonas aeruginosa isolate PA774 isolated from patient with cystic fibrosis", "in_short": "as §1"}, "[12]": {"system": "Pseudomonas aeruginosa", "test": "Antimicrobial activity against metallo-beta-lactamase-negative Pseudomonas aeruginosa isolate PA736 isolated from patient with cystic fibrosis", "in_short": "as §1"}, "[13]": {"system": "Pseudomonas aeruginosa", "test": "Antimicrobial activity against metallo-beta-lactamase-negative Pseudomonas aeruginosa isolate PA346", "in_short": "as §1"}, "[14]": {"system": "Pseudomonas aeruginosa", "test": "Antimicrobial activity against Pseudomonas aeruginosa PA550 expressing VIM-1 beta-lactamase", "in_short": "as §2"}, "[15]": {"system": "Pseudomonas aeruginosa", "test": "Antimicrobial activity against metallo-beta-lactamase-negative Pseudomonas aeruginosa isolate PA460"}, "[16]": {"system": "Pseudomonas aeruginosa", "test": "Antimicrobial activity against Pseudomonas aeruginosa PA386 expressing IMP-13 beta-lactamase", "in_short": "as §2"}, "[17]": {"system": "Pseudomonas aeruginosa", "test": "Antimicrobial activity against metallo-beta-lactamase-negative Pseudomonas aeruginosa isolate PA355", "in_short": "as §1"}, "[18]": {"system": "Pseudomonas aeruginosa", "test": "Antimicrobial activity against metallo-beta-lactamase-negative Pseudomonas aeruginosa isolate PA382", "in_short": "as §1"}, "[19]": {"system": "Pseudomonas aeruginosa", "test": "Antimicrobial activity against metallo-beta-lactamase-negative Pseudomonas aeruginosa isolate PA361", "in_short": "as §1"}, "[20]": {"system": "Pseudomonas aeruginosa", "test": "Antimicrobial activity against metallo-beta-lactamase-negative Pseudomonas aeruginosa isolate PA350", "in_short": "as §1"}, "[21]": {"system": "Pseudomonas aeruginosa", "test": "Antimicrobial activity against metallo-beta-lactamase-negative Pseudomonas aeruginosa isolate PA364", "in_short": "as §1"}, "[22]": {"system": "Pseudomonas aeruginosa", "test": "Antimicrobial activity against metallo-beta-lactamase-negative Pseudomonas aeruginosa isolate PA340", "in_short": "as §1"}, "[23]": {"system": "Pseudomonas aeruginosa", "test": "Antimicrobial activity against metallo-beta-lactamase-negative Pseudomonas aeruginosa isolate PA360", "in_short": "as §1"}, "[24]": {"system": "Pseudomonas aeruginosa", "test": "Antimicrobial activity against metallo-beta-lactamase-negative Pseudomonas aeruginosa isolate PA734 isolated from patient with cystic fibrosis", "in_short": "as §1"}, "[25]": {"system": "Pseudomonas aeruginosa", "test": "Antimicrobial activity against metallo-beta-lactamase-negative Pseudomonas aeruginosa isolate PA509"}, "[26]": {"system": "Pseudomonas aeruginosa", "test": "Antimicrobial activity against Pseudomonas aeruginosa isolate PA465 expressing VIM-2 beta-lactamase"}, "[27]": {"system": "Pseudomonas aeruginosa", "test": "Antimicrobial activity against Pseudomonas aeruginosa isolate PA399 expressing VIM-2 beta-lactamase"}, "[28]": {"system": "Pseudomonas aeruginosa", "test": "Antimicrobial activity against Pseudomonas aeruginosa isolate PA510 expressing VIM-2 beta-lactamase"}, "[29]": {"system": "Pseudomonas aeruginosa", "test": "Antimicrobial activity against metallo-beta-lactamase-negative Pseudomonas aeruginosa isolate PA479"}, "[30]": {"system": "Pseudomonas aeruginosa", "test": "Antimicrobial activity against metallo-beta-lactamase-negative Pseudomonas aeruginosa isolate PA483"}, "[31]": {"system": "Pseudomonas aeruginosa", "test": "Antimicrobial activity against metallo-beta-lactamase-negative Pseudomonas aeruginosa isolate PA395", "in_short": "as §1"}, "[32]": {"system": "Pseudomonas aeruginosa", "test": "Antimicrobial activity against metallo-beta-lactamase-negative Pseudomonas aeruginosa isolate PA381", "in_short": "as §1"}, "[33]": {"system": "Pseudomonas aeruginosa", "test": "Antimicrobial activity against metallo-beta-lactamase-negative Pseudomonas aeruginosa isolate PA377", "in_short": "as §1"}, "[34]": {"system": "Pseudomonas aeruginosa", "test": "Antimicrobial activity against Pseudomonas aeruginosa PA431 expressing IMP-1 beta-lactamase", "in_short": "as §2"}, "[35]": {"system": "Pseudomonas aeruginosa", "test": "Antimicrobial activity against Pseudomonas aeruginosa PA552 expressing IMP-1 beta-lactamase", "in_short": "as §2"}, "[36]": {"system": "Pseudomonas aeruginosa", "test": "Antimicrobial activity against Pseudomonas aeruginosa isolate PA469 expressing VIM-2 beta-lactamase"}, "[37]": {"system": "Pseudomonas aeruginosa", "test": "Antimicrobial activity against Pseudomonas aeruginosa PA554 expressing GIM-1 beta-lactamase", "in_short": "as §2"}, "[38]": {"system": "Pseudomonas aeruginosa", "test": "Antimicrobial activity against Pseudomonas aeruginosa isolate PA477 expressing VIM-2 beta-lactamase"}, "[39]": {"system": "Pseudomonas aeruginosa", "test": "Antimicrobial activity against Pseudomonas aeruginosa PA430 expressing VIM-4 beta-lactamase", "in_short": "as §2"}, "[40]": {"system": "Pseudomonas aeruginosa", "test": "Antimicrobial activity against metallo-beta-lactamase-negative Pseudomonas aeruginosa isolate PA459", "in_short": "as §1"}, "[41]": {"system": "Pseudomonas aeruginosa", "test": "Antimicrobial activity against metallo-beta-lactamase-negative Pseudomonas aeruginosa isolate PA380", "in_short": "as §1"}, "[42]": {"system": "Pseudomonas aeruginosa", "test": "Antimicrobial activity against Pseudomonas aeruginosa PA553 expressing SPM-1 beta-lactamase", "in_short": "as §2"}, "[43]": {"system": "Pseudomonas aeruginosa", "test": "Antimicrobial activity against metallo-beta-lactamase-negative Pseudomonas aeruginosa isolate PA352", "in_short": "as §1"}, "[44]": {"system": "Pseudomonas aeruginosa", "test": "Antimicrobial activity against Pseudomonas aeruginosa isolate PA462 expressing VIM-2 beta-lactamase"}, "[45]": {"system": "Pseudomonas aeruginosa", "test": "Antimicrobial activity against metallo-beta-lactamase-negative Pseudomonas aeruginosa isolate PA758 isolated from patient with cystic fibrosis", "in_short": "as §1"}, "[46]": {"system": "Pseudomonas aeruginosa", "test": "Antimicrobial activity against metallo-beta-lactamase-negative Pseudomonas aeruginosa isolate PA356", "in_short": "as §1"}, "[47]": {"system": "Pseudomonas aeruginosa", "test": "Antimicrobial activity against Pseudomonas aeruginosa isolate PA500 expressing VIM-1 beta-lactamase"}, "[48]": {"system": "Pseudomonas aeruginosa", "test": "Antimicrobial activity against metallo-beta-lactamase-negative Pseudomonas aeruginosa isolate PA494"}, "[49]": {"system": "Acinetobacter baumannii", "test": "Antimicrobial activity against Acinetobacter baumannii AB551 expressing SIM-1 beta-lactamase", "in_short": "as §2"}, "[50]": {"system": "Pseudomonas aeruginosa", "test": "Antimicrobial activity against metallo-beta-lactamase-negative Pseudomonas aeruginosa isolate PA349", "in_short": "as §1"}, "[51]": {"system": "Pseudomonas aeruginosa", "test": "Antimicrobial activity against Pseudomonas aeruginosa isolate PA475 expressing VIM-2 beta-lactamase"}}}
{"smiles": "C[C@@H](O)[C@H]1C(=O)N2C(C(=O)O)=C(SCCNC=N)C[C@H]12", "note": "[IMIPENEM ANHYDROUS]", "values": [{"measurement": "MIC", "setting": "[1]", "result": "≥ 16", "unit": "µg/mL"}, {"measurement": "MIC", "setting": "[2]", "result": "≥ 16", "unit": "µg/mL"}, {"measurement": "MIC", "setting": "[3]", "result": "≥ 16", "unit": "µg/mL"}, {"measurement": "MIC", "setting": "[4]", "result": "≥ 16", "unit": "µg/mL"}, {"measurement": "MIC", "setting": "[5]", "result": "≥ 16", "unit": "µg/mL"}, {"measurement": "MIC", "setting": "[6]", "result": 8, "unit": "µg/mL"}, {"measurement": "MIC", "setting": "[7]", "result": "≥ 16", "unit": "µg/mL"}, {"measurement": "MIC", "setting": "[8]", "result": "≥ 16", "unit": "µg/mL"}, {"measurement": "MIC", "setting": "[9]", "result": "≥ 16", "unit": "µg/mL"}, {"measurement": "MIC", "setting": "[10]", "result": "≥ 16", "unit": "µg/mL"}, {"measurement": "MIC", "setting": "[11]", "result": "≥ 16", "unit": "µg/mL"}, {"measurement": "MIC", "setting": "[12]", "result": 8, "unit": "µg/mL"}, {"measurement": "MIC", "setting": "[13]", "result": "≥ 16", "unit": "µg/mL"}, {"measurement": "MIC", "setting": "[14]", "result": "≥ 16", "unit": "µg/mL"}, {"measurement": "MIC", "setting": "[15]", "result": "≥ 16", "unit": "µg/mL"}, {"measurement": "MIC", "setting": "[16]", "result": "≥ 16", "unit": "µg/mL"}, {"measurement": "MIC", "setting": "[17]", "result": "≥ 16", "unit": "µg/mL"}, {"measurement": "MIC", "setting": "[18]", "result": "≥ 16", "unit": "µg/mL"}, {"measurement": "MIC", "setting": "[19]", "result": "≥ 16", "unit": "µg/mL"}, {"measurement": "MIC", "setting": "[20]", "result": "≥ 16", "unit": "µg/mL"}, {"measurement": "MIC", "setting": "[21]", "result": 8, "unit": "µg/mL"}, {"measurement": "MIC", "setting": "[22]", "result": 8, "unit": "µg/mL"}, {"measurement": "MIC", "setting": "[23]", "result": 8, "unit": "µg/mL"}, {"measurement": "MIC", "setting": "[24]", "result": "≥ 16", "unit": "µg/mL"}, {"measurement": "MIC", "setting": "[25]", "result": "≥ 16", "unit": "µg/mL"}, {"measurement": "MIC", "setting": "[26]", "result": "≥ 16", "unit": "µg/mL"}, {"measurement": "MIC", "setting": "[27]", "result": "≥ 16", "unit": "µg/mL"}, {"measurement": "MIC", "setting": "[28]", "result": "≥ 16", "unit": "µg/mL"}, {"measurement": "MIC", "setting": "[29]", "result": 8, "unit": "µg/mL"}, {"measurement": "MIC", "setting": "[30]", "result": "≥ 16", "unit": "µg/mL"}, {"measurement": "MIC", "setting": "[31]", "result": "≥ 16", "unit": "µg/mL"}, {"measurement": "MIC", "setting": "[32]", "result": "≥ 16", "unit": "µg/mL"}, {"measurement": "MIC", "setting": "[33]", "result": "≥ 16", "unit": "µg/mL"}, {"measurement": "MIC", "setting": "[34]", "result": 8, "unit": "µg/mL"}, {"measurement": "MIC", "setting": "[35]", "result": "≥ 16", "unit": "µg/mL"}, {"measurement": "MIC", "setting": "[36]", "result": "≥ 16", "unit": "µg/mL"}, {"measurement": "MIC", "setting": "[37]", "result": "≥ 16", "unit": "µg/mL"}, {"measurement": "MIC", "setting": "[38]", "result": "≥ 16", "unit": "µg/mL"}, {"measurement": "MIC", "setting": "[39]", "result": "≥ 16", "unit": "µg/mL"}, {"measurement": "MIC", "setting": "[40]", "result": "≥ 16", "unit": "µg/mL"}, {"measurement": "MIC", "setting": "[41]", "result": 8, "unit": "µg/mL"}, {"measurement": "MIC", "setting": "[42]", "result": "≥ 16", "unit": "µg/mL"}, {"measurement": "MIC", "setting": "[43]", "result": "≥ 16", "unit": "µg/mL"}, {"measurement": "MIC", "setting": "[44]", "result": "≥ 16", "unit": "µg/mL"}, {"measurement": "MIC", "setting": "[45]", "result": "≥ 16", "unit": "µg/mL"}, {"measurement": "MIC", "setting": "[46]", "result": "≥ 16", "unit": "µg/mL"}, {"measurement": "MIC", "setting": "[47]", "result": "≥ 16", "unit": "µg/mL"}, {"measurement": "MIC", "setting": "[48]", "result": "≥ 16", "unit": "µg/mL"}, {"measurement": "MIC", "setting": "[49]", "result": "≥ 16", "unit": "µg/mL"}, {"measurement": "MIC", "setting": "[50]", "result": "≥ 16", "unit": "µg/mL"}, {"measurement": "MIC", "setting": "[51]", "result": "≥ 16", "unit": "µg/mL"}]}
